In test [1] the test system is Beta-lactamase (Proteus vulgaris). Kind of test: Hydrolysis rate by the beta-lactamase from Proteus vulgaris 31 relative to cephaloridine (100).
For test [2], the target named is Beta-lactamase TEM (Escherichia coli) (UniProt P62593). Kind of test: Hydrolysis rate by the beta-lactamase from Escherichia coli W3110 RTEM relative to cephaloridine. In a few lines: (§1)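 Constitutive producers were grown statically in nutrient phosphate broth at 37 °C for 16 h, then sonicated. Enzyme was partially purified on DEAE-Sephadex A-25 (phosphate gradient, 0.01 M pH 8.0 to 0.5 M pH 6.2). Assay conditions: 0.1 M potassium phosphate pH 7.0, 30 °C, 0.001% gelatin in enzyme diluent, 100 μM final substrate. Hydrolysis rate was taken from the slope of UV absorbance decrease, with cephaloridine set to 100.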
Sequence of Beta-lactamase TEM (Escherichia coli) (P62593 whole entry): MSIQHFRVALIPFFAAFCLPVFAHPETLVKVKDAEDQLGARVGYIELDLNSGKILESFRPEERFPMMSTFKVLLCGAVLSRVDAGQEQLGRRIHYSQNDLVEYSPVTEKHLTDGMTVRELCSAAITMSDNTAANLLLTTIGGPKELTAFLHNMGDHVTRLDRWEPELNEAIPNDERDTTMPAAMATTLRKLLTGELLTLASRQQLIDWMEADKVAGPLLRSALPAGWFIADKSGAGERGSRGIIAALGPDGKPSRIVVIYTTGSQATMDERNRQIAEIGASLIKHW

Test [3] deals with Beta-lactamase (Escherichia coli K-12) (UniProt P00811). Kind of test: Hydrolysis rate by the beta-lactamase from Escherichia coli 6 relative to cephaloridine. In a few lines:
(§2)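 Cells were grown statically in nutrient phosphate broth for 16 h at 37 °C and disrupted ultrasonically. β-lactamase was partially purified on CM-Sephadex C-50. Substrate (100 μM final) was hydrolysed in 0.1 M potassium phosphate pH 7.0 at 30 °C, with the enzyme diluted in buffer containing 0.001% gelatin. Rate came from the slope of UV optical density decrease and was expressed relative to cephaloridine = 100.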

In test [4] the test system is Beta-lactamase (Enterobacter cloacae). Kind of test: Hydrolysis rate by the beta-lactamase from Enterobacter cloacae 214 relative to cephaloridine (100).
In test [5] the test system is Beta-lactamase (Klebsiella sp.). The test is described as follows: Hydrolysis rate by the beta-lactamase from Klebsiella sp. 363 relative to cephaloridine (100).
Test [6] has as its system Beta-lactamase (Proteus vulgaris). Kind of test: Hydrolysis rate by the beta-lactamase from Proteus vulgaris 31 relative to cephaloridine.
For test [7], the target named is Beta-lactamase (Enterobacter cloacae) (UniProt P05364). Kind of test: Hydrolysis rate by the beta-lactamase from Enterobacter cloacae 214 relative to cephaloridine (100);c= Hydrolysis was not detected. The essentials:
as §2

Test [8] addresses T1, Beta-lactamase (Klebsiella oxytoca) (UniProt Q8RT60).
T1 sequence (whole entry): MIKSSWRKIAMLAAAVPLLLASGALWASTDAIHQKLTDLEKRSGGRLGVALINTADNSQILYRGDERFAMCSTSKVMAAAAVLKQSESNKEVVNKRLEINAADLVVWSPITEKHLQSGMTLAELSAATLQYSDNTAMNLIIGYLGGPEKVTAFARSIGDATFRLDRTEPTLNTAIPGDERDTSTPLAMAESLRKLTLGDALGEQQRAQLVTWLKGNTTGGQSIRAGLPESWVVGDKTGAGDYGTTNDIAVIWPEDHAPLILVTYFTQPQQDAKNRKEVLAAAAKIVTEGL
The test is described as follows: Hydrolysis rate by beta-lactamase of Klebsiella sp. 363 relative to cephaloridine (100). In a few lines:
as §1

Test [9] addresses Beta-lactamase (Escherichia coli K-12) (UniProt P00811). Kind of test: Hydrolysis rate by the beta-lactamase from Escherichia coli 6 relative to cephaloridine (100);c= Hydrolysis was not detected. In a few lines:
as §2

For test [10], the system named is Escherichia coli. Kind of test: Inhibitory concentration of compound was tested against gram negative Escherichia coli NIH JC-2. Type of test: functional. The essentials:
(§3)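 MIC by agar dilution on sensitivity test agar with serial twofold antibiotic dilutions. The inoculum was an overnight tryptose broth culture diluted to about 10⁶ cells/mL. Plates were incubated at 37 °C for 18-20 h. MIC was the lowest concentration inhibiting visible growth.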

The subject of test [11] is Escherichia coli. The test is described as follows: Inhibitory concentration of compound was tested against gram negative Escherichia coli H organism. The format is functional. In a few lines: as §3
The subject of test [12] is Klebsiella pneumoniae. Kind of test: (§4) Inhibitory concentration of compound was tested against gram negative Klebsiella sp 363. The format is functional. In a few lines: as §3
The test system of test [13] is Klebsiella pneumoniae. The test is described as follows: Inhibitory concentration of compound was tested against gram negative Klebsiella pneumoniae. Type of test: functional. The essentials: as §3
Test [14] has as its system Proteus mirabilis. The test is described as follows: Inhibitory concentration of compound was tested against gram negative Proteus mirabilis PR-4. The format is functional. The essentials:
as §3

Test [15] has as its system Escherichia coli. The test is described as follows: Inhibitory concentration of compound was tested against gram negative Escherichia coli 73. The format is functional. The essentials: as §3
Test [16] relates to Escherichia coli. The test is described as follows: Inhibitory concentration of compound was tested against gram negative Escherichia coli NIH JC-2. The format is functional. In a few lines: as §3
For test [17], the system named is Klebsiella pneumoniae. Kind of test: Inhibitory concentration of compound was tested against gram negative Klebsiella pneumoniae.
The subject of test [18] is Escherichia coli. Kind of test: Inhibitory concentration of compound was tested against gram negative Escherichia coli H organism. The format is functional. In a few lines: as §3
The test system of test [19] is Proteus mirabilis. The test is described as follows: Inhibitory concentration of compound was tested against gram negative Proteus mirabilis PR-4.
Another test concerns Klebsiella. Described as §4. The format is functional. The essentials: as §3

Converted amounts (≈) assume the structure as drawn.

Sequence of Beta-lactamase (Escherichia coli K-12) (P00811 whole entry): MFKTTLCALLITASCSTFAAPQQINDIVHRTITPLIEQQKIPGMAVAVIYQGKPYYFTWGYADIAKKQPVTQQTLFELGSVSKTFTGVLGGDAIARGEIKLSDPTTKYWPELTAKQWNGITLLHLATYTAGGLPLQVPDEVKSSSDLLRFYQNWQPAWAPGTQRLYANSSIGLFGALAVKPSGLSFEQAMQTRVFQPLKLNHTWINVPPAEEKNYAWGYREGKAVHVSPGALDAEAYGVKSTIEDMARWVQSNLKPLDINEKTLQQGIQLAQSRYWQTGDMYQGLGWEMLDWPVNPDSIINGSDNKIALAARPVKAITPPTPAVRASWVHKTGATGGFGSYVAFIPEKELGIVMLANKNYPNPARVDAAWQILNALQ
Sequence of Beta-lactamase (Enterobacter cloacae) (UniProt P05364) (P05364 21-381 limits assumed): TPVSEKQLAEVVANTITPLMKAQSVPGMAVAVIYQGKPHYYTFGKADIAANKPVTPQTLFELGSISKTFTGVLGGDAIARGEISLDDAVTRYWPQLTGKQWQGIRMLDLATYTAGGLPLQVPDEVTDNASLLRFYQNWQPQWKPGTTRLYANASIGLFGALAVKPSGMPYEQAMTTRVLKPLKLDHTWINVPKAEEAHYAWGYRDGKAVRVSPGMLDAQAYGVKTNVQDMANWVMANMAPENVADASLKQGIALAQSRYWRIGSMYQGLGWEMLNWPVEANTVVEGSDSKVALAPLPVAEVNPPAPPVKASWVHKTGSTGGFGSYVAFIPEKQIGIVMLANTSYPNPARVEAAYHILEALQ

Take `CC1=C(C(=O)O)N2C(=O)C(NC(=O)C(N)c3ccccc3)C2OC1` (stereo unspecified): the Relative hydrolysis rate in test [1] was 330; in test [2] it was 12; in test [3], 260; in [4], 95; in test [5] it was 9.6.

Consider `Cn1nnnc1SCC1=C(C(=O)O)N2C(=O)C(NC(=O)C(C(=O)O)c3ccc(O)cc3)C2SC1` (stereo unspecified), for which the Relative hydrolysis rate in [6] is 20; in test [7], “Hydrolysis not detected”; in test [8] it was 6.3; in test [9], “Hydrolysis not detected”; in [2], 0.96. The MIC with Escherichia coli [10] came out at 3.13 µg/mL (≈ 6.18 µM); with Escherichia coli [11] it was 3.13 µg/mL (≈ 6.18 µM); in the test on Klebsiella pneumoniae [12], 50 µg/mL (≈ 98.7 µM); in the test with Klebsiella pneumoniae [13], 3.13 µg/mL (≈ 6.18 µM); with Proteus mirabilis [14] it was 3.13 µg/mL (≈ 6.18 µM); in the test on Escherichia coli [15], 50 µg/mL (≈ 98.7 µM).

Turning to `CC1=C(C(=O)O)N2C(=O)C(NC(=O)CSC(F)(F)F)C2SC1` (stereo unspecified), the Relative hydrolysis rate in test [6] came out at 160; in test [2], 1.5; in test [3] it was 750; in test [5], 6.2. Further, the MIC against Escherichia coli [16] is 50 µg/mL (≈ 140 µM); against Klebsiella pneumoniae [17], 50 µg/mL (≈ 140 µM); in the test with Escherichia coli [18], 25 µg/mL (≈ 70.2 µM); in the test on Proteus mirabilis [19], 50 µg/mL (≈ 140 µM); against Klebsiella, greater than 100 µg/mL; in the test on Escherichia coli [15] it was greater than 100 µg/mL.
